Reference: ChEMBL document CHEMBL1125676, “Synthesis and structure-activity studies of alkyl-substituted gamma-butyrolactones and gamma-thiobutyrolactones: ligands for the picrotoxin receptor” (J Med Chem, 1991)

Key:
[1] = biological target: GABA-A receptor; anion channel; test: Binding affinity to picrotoxin site of Gamma-aminobutyric acid receptor using [35S]TBPS as radioligand; type: protein-complex assay, Rattus norvegicus
Procedure, shortened: (§1)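 Rat cerebral cortex membranes (female Sprague–Dawley) washed and held in 50 mM Tris-citrate pH 7.5. [35S]TBPS at 2 nM final, in NaBr. Incubated in triplicate for 90 min at 25 °C, then filtered and scintillation counted. Nonspecific binding with 10 μM TBPS or 100 μM picrotoxinin. IC50 by log probit from ≥5 concentrations; mean ± SEM of three experiments.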

[2] = Neurotoxic effects by rotarod test in mice.; type: ADME, organism-based; details: mouse, in vivo
Procedure, shortened: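 Rotorod test in mice after ip dosing in 30% polyethylene glycol (0.01 mL/g). TD50 from log probit analysis of dose–response data.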

Mus musculus [3] = organism: Mus musculus; test: Anticonvulsant activity in mice by inhibition of pentylenetetrazole induced seizures.; type: functional
Mus musculus [4] = organism: Mus musculus; test: Anticonvulsant activity in mice by maximal electroshock test.; type: functional
Procedure, shortened: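 Maximal electroshock applied through corneal electrodes after 0.9% NaCl drops on the eyes. Compound given ip in 30% polyethylene glycol (0.01 mL/g). Protection defined as no tonic hind-limb extension past 90°. ED50 from log probit analysis of dose–response data.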

[5] = biological target: GABA-A receptor; anion channel; test: Binding affinity to picrotoxin site of the Gamma-aminobutyric acid receptor was measured using [35S]TBPS as radioligand; type: protein-complex assay; procedure, shortened: as §1
Mus musculus [6] = organism: Mus musculus; test: Convulsant potency was determined by measuring the ability to produce seizures in mice; type: functional
Procedure, shortened: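 Compound given ip in 30% polyethylene glycol (0.01 mL/g body weight). Mice observed for 30 min for seizure activity. Value is the CD50 for clonic convulsions, from log probit analysis; 95% fiducial limits given.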

Mus musculus [7] = test: Concentration of brain at 20 min was determined after the compound was administered intraperitoneally at a dose 259 mg/kg in mice; type: functional; details: route intraperitoneal
Procedure, shortened: (§2)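 Female CF-1 mice dosed ip and decapitated at the set time, n = 3. Cerebral cortex frozen and homogenized at 4 °C in chloroform:methanol 2:1 with an internal standard. Lower phase analysed by capillary GC-FID with splitless injection. Concentration taken from the ratio to the internal standard, corrected for detector response and wet weight. Mean ± SEM.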

Mus musculus [8] = test: Concentration of brain at 10 min was determined after the compound was administered intraperitoneally at a dose 259 mg/kg in mice; type: functional; details: route intraperitoneal; procedure, shortened: as §2
Mus musculus [9] = test: Concentration of brain at 40 min was determined after the compound was administered intraperitoneally at a dose 259 mg/kg in mice; type: functional; details: route intraperitoneal
Mus musculus [10] = test: Concentration of brain at 5 min was determined after the compound was administered intraperitoneally at a dose 259 mg/kg in mice; type: functional; details: route intraperitoneal; procedure, shortened: as §2
Mus musculus [11] = test: Concentration of brain at 30 min was determined after the compound was administered intraperitoneally at a dose 259 mg/kg in mice; type: functional; details: route intraperitoneal; procedure, shortened: as §2

| Compound | IC50 [1] [µM] | TD50 [2] [mg/kg] | ED50 (Mus musculus [3]) [mg/kg] | ED50 (Mus musculus [4]) [mg/kg] | IC50 [5] [µM] | other results |
| --- | --- | --- | --- | --- | --- | --- |
| CCC1CCOC1=O (stereo not given) | 8500 | > 500 | > 500 | > 500 |  |  |
| CC(C)C1(C(C)C)CCOC1=O |  |  | 137 |  | 220 |  |
| CC(C)C1(C)CCOC1=O (stereo not given) |  | 278 | 198 | > 500 | 850 |  |
| CC(C)C1CCSC1=O (stereo not given) | 260 | > 500 | 145 | > 500 |  |  |
| CC(C)C1(C)CCSC1=O (stereo not given) |  | > 500 | 154 | > 500 | 140 |  |
| CC1(C)CCOC1=O | 9200 | > 500 | > 500 | > 500 |  |  |
| CCC1(C)CC(=O)OC1(C)C (stereo not given) | 22000 |  |  |  |  | CD50 (Mus musculus [6]): 8.2 mg/kg |
| CC1(C)CCSC1=O |  | 220 | 208 | 369 | 920 |  |
| CC(C)(C)C1CCOC1=O (stereo not given) | 990 | > 500 | 145 | 375 |  |  |
| CC(C)C1(C(C)C)CCSC1=O |  | > 500 | > 500 | > 500 | 74 |  |
| CCC1(C)CCSC1=O (stereo not given) |  |  |  |  | 330 |  |
| CCC1(CC)CCSC1=O |  | 285 | 104 | 374 | 260 |  |
| CCC1(C)COC(=O)C1 (stereo not given) |  |  |  |  | 55000 | CD50 (Mus musculus [6]): 20 mg/kg |
| CC(C)C1COC(=O)C1 (stereo not given) |  |  |  |  | 42000 | CD50 (Mus musculus [6]): 15 mg/kg |
| CC(C)C1CCOC1=O (stereo not given) |  | > 400 | 150 | > 400 | 2000 |  |
| CCC1(C)CCOC1=O (stereo not given) | 2300 | 621 | 259 | > 500 |  | Brain concentration (Mus musculus [7]): 1.35 mM; Brain concentration (Mus musculus [8]): 1.83 mM; Brain concentration (Mus musculus [9]): 0.88 mM; Brain concentration (Mus musculus [10]): 2.97 mM; Brain concentration (Mus musculus [11]): 1.21 mM |
| CC1CCOC1=O (stereo not given) |  | > 500 | > 500 | > 500 | > 10000 |  |
| CCC1CCSC1=O (stereo not given) |  | > 500 | 414 | 232 | 1500 |  |
| CC(C)(C)C1COC(=O)C1 (stereo not given) | 13000 |  |  |  |  | CD50 (Mus musculus [6]): 5.5 mg/kg |
| CCC1(CC)CCOC1=O | 750 | 416 | 191 | 463 |  |  |
| CCC1(C)CSC(=O)C1 (stereo not given) |  |  |  |  |  | CD50 (Mus musculus [6]): 3.5 mg/kg |
| CC1CCSC1=O (stereo not given) |  |  | 91 | 91 | 4400 |  |
| CC(C)(C)C1CCSC1=O (stereo not given) |  | > 500 | 244 | > 500 | 190 |  |
